Assay results: ChEMBL document CHEMBL1157589, “Antifungal 3,5-disubstituted furanones: From 5-acyloxymethyl to 5-alkylidene derivatives” (Bioorg Med Chem, 2010)
The source made the active and inactive calls.

Assays:
Pichia kudriavzevii [1] = assay: Antifungal activity against Candida krusei E28 after 24 hrs by microdilution method; type: functional
Procedure, shortened: (§1)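 Yeasts held on Sabouraud dextrose agar. MIC by NCCLS M27-A broth microdilution in RPMI 1640 with L-glutamine, buffered with 0.165 M MOPS to pH 7.0. Compounds in DMSO (≤2% final), twofold dilutions 500–0.48. Final inoculum 5 × 10³ ± 0.2 cfu mL⁻¹. Incubated at 35 °C; absorbance at 540 nm read at 24 and 48 h. MIC is 80% growth inhibition versus control; run twice in duplicate.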

[2] = tested on: Trichophyton mentagrophytes; assay: Antifungal activity against Trichophyton mentagrophytes 445 after 120 hrs by microdilution method; type: functional; settings: for MIC80: Trichophyton mentagrophytes, 445, 120 h
Procedure, shortened: (§2)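 Dermatophyte held on Sabouraud dextrose agar. M27-A microdilution in MOPS-buffered (0.165 M, pH 7.0) RPMI 1640 with L-glutamine. DMSO ≤2% final; twofold dilutions 500–0.48. Inoculum 5 × 10³ ± 0.2 cfu mL⁻¹ final. Incubated at 35 °C; MIC read visually at 72 and 120 h as 80% inhibition of control growth; determined twice in duplicate.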

Pichia kudriavzevii [3] = assay: Antifungal activity against Candida krusei ATCC 6258 after 24 hrs by microdilution method; type: functional; procedure, shortened: as §1
Candida tropicalis [4] = assay: Antifungal activity against Candida tropicalis 156 after 24 hrs by microdilution method; type: functional; procedure, shortened: as §1
Candida parapsilosis [5] = assay: Antifungal activity against Candida parapsilosis ATCC 22019 after 48 hrs by microdilution method; type: functional; procedure, shortened: as §1
[6] = tested on: Trichophyton mentagrophytes; assay: Antifungal activity against Trichophyton mentagrophytes 445 after 72 hrs by microdilution method; type: functional; settings: for MIC80: Trichophyton mentagrophytes, 445, 72 h; procedure, shortened: as §2
Candida tropicalis [7] = assay: Antifungal activity against Candida tropicalis 156 after 48 hrs by microdilution method; type: functional; procedure, shortened: as §1
Lichtheimia corymbifera [8] = assay: Antifungal activity against Absidia corymbifera 272 after 48 hrs by microdilution method; type: functional
Procedure, shortened: (§3)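 Filamentous strains held on Sabouraud dextrose agar. NCCLS M27-A broth microdilution in RPMI 1640 with L-glutamine and 0.165 M MOPS, pH 7.0. DMSO diluent ≤2% final; twofold dilutions 500–0.48. Inoculum 5 × 10³ ± 0.2 cfu mL⁻¹ final.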

Clavispora lusitaniae [9] = assay: Antifungal activity against Candida lusitaniae 2446/I after 48 hrs by microdilution method; type: functional; procedure, shortened: as §1
Nakaseomyces glabratus [10] = assay: Antifungal activity against Candida glabrata 20/I after 24 hrs by microdilution method; type: functional; procedure, shortened: as §1
Candida albicans [11] = assay: Antifungal activity against Candida albicans ATCC 90028 after 48 hrs by microdilution method; type: functional; procedure, shortened: as §1
Trichosporon beigelii [12] = assay: Antifungal activity against Trichosporon beigelii 1188 after 24 hrs by microdilution method; type: functional; settings: for MIC80: Trichosporon beigelii, 1188, 24 h; procedure, shortened: as §1
Candida parapsilosis [13] = assay: Antifungal activity against Candida parapsilosis ATCC 22019 after 24 hrs by microdilution method; type: functional; procedure, shortened: as §1
Aspergillus fumigatus [14] = assay: Antifungal activity against Aspergillus fumigatus 231 after 24 hrs by microdilution method; type: functional; procedure, shortened: as §3
Pichia kudriavzevii [15] = assay: Antifungal activity against Candida krusei E28 after 48 hrs by microdilution method; type: functional; procedure, shortened: as §1
Nakaseomyces glabratus [16] = assay: Antifungal activity against Candida glabrata 20/I after 48 hrs by microdilution method; type: functional; procedure, shortened: as §1
Clavispora lusitaniae [17] = assay: Antifungal activity against Candida lusitaniae 2446/I after 24 hrs by microdilution method; type: functional; procedure, shortened: as §1
Candida albicans [18] = assay: Antifungal activity against Candida albicans ATCC 44859 after 24 hrs by microdilution method; type: functional; procedure, shortened: as §1
Lichtheimia corymbifera [19] = assay: Antifungal activity against Absidia corymbifera 272 after 24 hrs by microdilution method; type: functional; settings: for MIC80: Lichtheimia corymbifera, 272, 24 h; procedure, shortened: as §3
Aspergillus fumigatus [20] = assay: Antifungal activity against Aspergillus fumigatus 231 after 48 hrs by microdilution method; type: functional; procedure, shortened: as §3
Candida albicans [21] = assay: Antifungal activity against Candida albicans ATCC 44859 after 48 hrs by microdilution method; type: functional; procedure, shortened: as §1
Candida albicans [22] = assay: Antifungal activity against Candida albicans ATCC 90028 after 24 hrs by microdilution method; type: functional; procedure, shortened: as §1
Trichosporon beigelii [23] = assay: Antifungal activity against Trichosporon beigelii 1188 after 48 hrs by microdilution method; type: functional; procedure, shortened: as §1
Pichia kudriavzevii [24] = assay: Antifungal activity against Candida krusei ATCC 6258 after 48 hrs by microdilution method; type: functional; procedure, shortened: as §1
HeLa S3 = assay: Cytostatic activity against human HeLaS3 cells after 48 hrs by XTT assay; settings: Homo sapiens, HeLa S3, 48 h; read-out: IC50
HL-60 = assay: Cytostatic activity against human HL60 cells after 72 hrs by XTT assay; type: functional, cell-based; settings: Homo sapiens, HL-60, 72 h; read-out: IC50
Procedure, shortened: (§4)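 Leukemia cells (L1210 ATCC CCL 219, CCRF-CEM ATCC CCL 119, HL-60 ATCC CCL 240) grown in 24-well plates in RPMI 1640 with fetal calf serum. Growth assessed 72 h after drug addition. Viability measured by XTT spectrophotometric assay; potency given as IC50.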

CCRF-CEM = assay: Cytostatic activity against human CCRF-CEM cells after 72 hrs by XTT assay; type: functional, cell-based; settings: Homo sapiens, CCRF-CEM, 72 h; read-out: IC50; procedure, shortened: as §4
[25] = Lodderomyces parapsilosis, ATCC 22019, 48 h
[26] = Lichtheimia corymbifera, 272, 48 h
[27] = Lodderomyces parapsilosis, ATCC 22019, 24 h
[28] = Aspergillus fumigatus, 231, 24 h
[29] = Aspergillus fumigatus, 231, 48 h
[30] = Trichosporon beigelii, 1188, 48 h

O=C1OC(COc2cccc(Br)c2)C=C1c1ccc(Br)cc1 (configuration not stated)
62.5 µM: MIC80 (Lichtheimia corymbifera [8]; [26]) | MIC80 (Trichosporon beigelii [23]; [30])
31.2 µM: MIC80 (Candida parapsilosis [5]; [25]) | MIC80 (Lichtheimia corymbifera [19])
3.9 µM: MIC80 (Aspergillus fumigatus [14]; [28]) | MIC80 (Candida albicans [22]; ATCC 90028, 24 h)
7.81 µM: MIC80 (Pichia kudriavzevii [1]; E28, 24 h) | MIC80 (Pichia kudriavzevii [3]; ATCC 6258, 24 h) | MIC80 (Candida tropicalis [4]; Candida tropicalis, 156, 24 h) | MIC80 (Candida albicans [11]; ATCC 90028, 48 h) | MIC80 (Trichosporon beigelii [12]) | MIC80 (Candida parapsilosis [13]; [27]) | MIC80 (Clavispora lusitaniae [17])
1.95 µM: MIC80 [2] | MIC80 [6] | MIC80 (Nakaseomyces glabratus [10]) | MIC80 (Nakaseomyces glabratus [16]) | MIC80 (Candida albicans [21]; ATCC 44859, 48 h)
0.97 µM: MIC80 (Candida albicans [18]; ATCC 44859, 24 h)
15.6 µM: MIC80 (Candida tropicalis [7]; Candida tropicalis, 156, 48 h) | MIC80 (Clavispora lusitaniae [9]) | MIC80 (Pichia kudriavzevii [15]; E28, 48 h) | MIC80 (Aspergillus fumigatus [20]; [29]) | MIC80 (Pichia kudriavzevii [24]; ATCC 6258, 48 h)

O=C1OC(COc2ccc(O)cc2)C=C1c1ccc(Br)cc1 (configuration not stated)
1.95 µM: MIC80 [2] | MIC80 [6] | MIC80 (Nakaseomyces glabratus [10]) | MIC80 (Aspergillus fumigatus [14]; [28]) | MIC80 (Nakaseomyces glabratus [16]) | MIC80 (Candida albicans [21]; ATCC 44859, 48 h) | MIC80 (Candida albicans [22]; ATCC 90028, 24 h)
0.97 µM: MIC80 (Candida albicans [18]; ATCC 44859, 24 h)
15.6 µM: MIC80 (Candida parapsilosis [5]; [25]) | MIC80 (Pichia kudriavzevii [15]; E28, 48 h) | MIC80 (Lichtheimia corymbifera [19]) | MIC80 (Trichosporon beigelii [23]; [30]) | MIC80 (Pichia kudriavzevii [24]; ATCC 6258, 48 h)
7.81 µM: MIC80 (Pichia kudriavzevii [1]; E28, 24 h) | MIC80 (Pichia kudriavzevii [3]; ATCC 6258, 24 h) | MIC80 (Candida tropicalis [4]; Candida tropicalis, 156, 24 h) | MIC80 (Candida tropicalis [7]; Candida tropicalis, 156, 48 h) | MIC80 (Clavispora lusitaniae [9]) | MIC80 (Trichosporon beigelii [12]) | MIC80 (Candida parapsilosis [13]; [27]) | MIC80 (Aspergillus fumigatus [20]; [29])
62.5 µM: MIC80 (Lichtheimia corymbifera [8]; [26])
3.9 µM: MIC80 (Candida albicans [11]; ATCC 90028, 48 h) | MIC80 (Clavispora lusitaniae [17])

C[C@@H]1[C@H](O)[C@@H](C)/C=C/C=C/C=C/C=C/C=C/C=C/C=C/[C@H](O[C@@H]2O[C@H](C)[C@@H](O)[C@H](N)[C@@H]2O)C[C@@H]2O[C@](O)(C[C@@H](O)C[C@@H](O)[C@H](O)CC[C@@H](O)C[C@@H](O)CC(=O)O[C@H]1C)C[C@H](O)[C@H]2C(=O)O [AMPHOTERICIN B]
0.07 µM: MIC95 (Candida albicans [22]; ATCC 90028, 24 h)
0.09 µM: MIC95 (Candida tropicalis [4]; Candida tropicalis, 156, 24 h) | MIC95 (Nakaseomyces glabratus [16])
0.06 µM: MIC95 (Candida albicans [21]; ATCC 44859, 48 h)
0.18 µM: MIC95 (Aspergillus fumigatus [14]; [28]) | MIC95 (Pichia kudriavzevii [15]; E28, 48 h)
0.27 µM: MIC95 (Clavispora lusitaniae [9])
0.11 µM: MIC95 (Candida tropicalis [7]; Candida tropicalis, 156, 48 h)
0.03 µM: MIC95 (Nakaseomyces glabratus [10]) | MIC95 (Candida parapsilosis [13]; [27]) | MIC95 (Candida albicans [18]; ATCC 44859, 24 h)
0.14 µM: MIC95 (Pichia kudriavzevii [1]; E28, 24 h) | MIC95 (Pichia kudriavzevii [3]; ATCC 6258, 24 h) | MIC95 (Candida parapsilosis [5]; [25]) | MIC95 (Candida albicans [11]; ATCC 90028, 48 h) | MIC95 (Clavispora lusitaniae [17]) | MIC95 (Pichia kudriavzevii [24]; ATCC 6258, 48 h)
1.8 µM: MIC95 (Trichosporon beigelii [23]; [30])
0.23 µM: MIC95 (Aspergillus fumigatus [20]; [29])
2.16 µM: MIC95 (Lichtheimia corymbifera [8]; [26])

O=C1OC(COc2ccc(I)cc2)C=C1c1ccc(Br)cc1 (configuration not stated)
0.48 µM: MIC80 (Candida albicans [18]; ATCC 44859, 24 h)
3.9 µM: MIC80 [2] | MIC80 (Aspergillus fumigatus [14]; [28]) | MIC80 (Nakaseomyces glabratus [16]) | MIC80 (Candida albicans [22]; ATCC 90028, 24 h)
31.2 µM: MIC80 (Pichia kudriavzevii [1]; E28, 24 h) | MIC80 (Pichia kudriavzevii [3]; ATCC 6258, 24 h) | MIC80 (Candida tropicalis [7]; Candida tropicalis, 156, 48 h) | MIC80 (Clavispora lusitaniae [9]) | MIC80 (Candida parapsilosis [13]; [27])
1.19 µM: IC50 (CCRF-CEM)
7.22 µM: IC50 (HL-60)
1.95 µM: MIC80 [6] | MIC80 (Nakaseomyces glabratus [10]) | MIC80 (Candida albicans [21]; ATCC 44859, 48 h)
7.81 µM: MIC80 (Candida albicans [11]; ATCC 90028, 48 h) | MIC80 (Trichosporon beigelii [12]) | MIC80 (Clavispora lusitaniae [17]) | MIC80 (Aspergillus fumigatus [20]; [29])
> 500 µM: MIC80 (Candida parapsilosis [5]; [25]) | MIC80 (Lichtheimia corymbifera [8]; [26]) | MIC80 (Pichia kudriavzevii [15]; E28, 48 h) | MIC80 (Lichtheimia corymbifera [19]) | MIC80 (Pichia kudriavzevii [24]; ATCC 6258, 48 h)
500 µM: MIC80 (Trichosporon beigelii [23]; [30])
4 µM: IC50 (HeLa S3)
15.6 µM: MIC80 (Candida tropicalis [4]; Candida tropicalis, 156, 24 h)

O=C1CCC=C1c1ccc(Cl)c(Cl)c1
inactive: Activity (Pichia kudriavzevii [1]) | Activity [2] | Activity (Pichia kudriavzevii [3]) | Activity (Candida tropicalis [4]) | Activity (Candida parapsilosis [5]) | Activity [6] | Activity (Candida tropicalis [7]) | Activity (Lichtheimia corymbifera [8]) | Activity (Clavispora lusitaniae [9]) | Activity (Candida albicans [11]) | Activity (Trichosporon beigelii [12]) | Activity (Candida parapsilosis [13]) | Activity (Aspergillus fumigatus [14]) | Activity (Pichia kudriavzevii [15]) | Activity (Clavispora lusitaniae [17]) | Activity (Candida albicans [18]) | Activity (Lichtheimia corymbifera [19]) | Activity (Aspergillus fumigatus [20]) | Activity (Candida albicans [21]) | Activity (Candida albicans [22]) | Activity (Trichosporon beigelii [23]) | Activity (Pichia kudriavzevii [24])
